Measurements published in ChEMBL document CHEMBL1158046, “Photoactivated insecticidal thiophene derivatives from Xanthopappus subacaulis” (2006).
Converted amounts (≈) assume the structure as drawn.

Experiments:
Aedes albopictus [1] = assay: Insecticidal activity against Asian tiger mosquito fourth-instar larvae after 24 hrs in dark; type: functional
How it was run: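 Aedes albopictus fourth-instar larvae from a laboratory colony; samples dissolved and serially diluted in acetone, 0.4 mL added to 20 mL dechlorinated water with 30 larvae; held in the dark throughout the trial; mortality read at 24 h, three replications per concentration; LC50 (concentration causing 50% mortality) determined.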

Aedes albopictus [2] = assay: Insecticidal activity against Asian tiger mosquito fourth-instar larvae irradiated with 2074 uW/cm'2 UV light for 1.5 hrs; type: functional; details: light or radiation study
How it was run: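 Aedes albopictus fourth-instar larvae from a laboratory colony; acetone-diluted samples (0.4 mL) added to 20 mL dechlorinated water with 30 larvae; 3 h dark incubation, then 1.5 h UV irradiation (300-400 nm, max 365 nm), then 24 h in darkness; mortality from three replications per concentration; LC50 (concentration causing 50% mortality) determined.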

Row | Structure (SMILES) | LC50 (Aedes albopictus [1]) | LC50 (Aedes albopictus [2])
1 | C/C=C/C#CC#Cc1ccc(CO)s1 | > 10 µg/mL | 0.3 µg/mL (≈ 1.48 µM)
2 | C/C=C/C#CC#Cc1ccc(C(O)CO)s1 (racemic) | > 10 µg/mL | 4.2 µg/mL (≈ 18.1 µM)
3 | C/C=C/C#CC#Cc1ccc(C(COC(C)=O)OC(C)=O)s1 (racemic) | > 10 µg/mL | 0.66 µg/mL (≈ 2.09 µM)
4 | C/C=C/C#CC#Cc1ccc(C(O)CCl)s1 (racemic) [XANTHOPAPPIN B] | 5.1 µg/mL (≈ 20.3 µM) | 0.53 µg/mL (≈ 2.11 µM)
5 | C/C=C/C#CC#Cc1ccc(C(=O)C(O)(CC(C)=O)c2ccc(C#CC#C/C=C/C)s2)s1 (racemic) [XANTHOPAPPIN C] | > 10 µg/mL | 0.95 µg/mL (≈ 2.08 µM)
6 | C/C=C/C#CC#Cc1cccs1 [XANTHOPAPPIN A] | > 10 µg/mL | 0.71 µg/mL (≈ 4.12 µM)
